Results as given in paper PMC3544189 (ACS medicinal chemistry letters, 2012).
Entries after “also recorded” stand apart in the source; their conditions may differ.

Tests used:
proteasome [1] = conditions: cited from earlier work
[2] = system: PA28-activated proteasome inhibited by Aβ1-42; test: Antagonism of Aβ1-42 inhibition of PA28-activated proteasome by compound 2; format: biochemical; conditions: compound 2 at 14, 28, 56 μM; Aβ1-42 10 μg/ml; PA28 1.8 μg/ml
[3] = system: chymotrypsin-like activity of human 20S proteasome; format: biochemical; conditions: for Proteasome activation (in words): chymotrypsin-like activity, absence of PA28
How it was run: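 Without PA28, proteasome was exposed to test compound. Chymotrypsin-like activity was followed by cleavage of the fluorogenic substrate Suc-LLVY-AMC, read in relative fluorescence units against a proteasome-plus-substrate background. EC50 was the concentration raising activity to 50% of its maximum level. Values are mean ± SD of three independent experiments.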

[4] = system: chymotrypsin-like proteasome activity (20S proteasome + PA28); test: Inhibition of chymotrypsin-like proteasome activity in the presence of PA28; format: biochemical, human
How it was run: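 The proteasome was activated by the cellular activator PA28 and then exposed to test compound. Chymotrypsin-like activity was read by Suc-LLVY-AMC fluorescence, with proteasome plus substrate as background. IC50 was the concentration inhibiting PA28-present chymotrypsin-like activity by 50%. Values are mean ± SD of three independent experiments.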

proteasome [5] = conditions: cited from earlier work; remark: listed apart in the source
proteasome [6] = conditions: cited from earlier work; remark: listed apart in the source
[7] = molecular target: PA28-activated proteasome; test: Inhibition of PA28-activated proteasome by Aβ1-42; format: biochemical; conditions: PA28 1.8 μg/ml

Compound | Proteasome activation (in words) [3] | Proteasome inhibition (in words) [4] | other results
COC(=O)CC[C@@H](C)[C@H]1CC[C@H]2[C@@H]3CC[C@@H]4C[C@H](OC(=O)CCCCCC(=O)O)CC[C@]4(C)[C@H]3CC[C@]12C [Compound 2, 3α-O-pimeloyl-lithocholic acid methyl ester] | active in proteasome activation | – | Proteasome inhibition in previous study (in words) (proteasome [1]): inactive in proteasome inhibition; Antagonism of Aβ1-42-mediated proteasome inhibition (in words) [2]: antagonized the Aβ1-42-mediated proteasome inhibition in a dose dependent manner; also recorded: potently antagonized; also recorded: completely reverse
CCOC(=O)CC[C@@H](C)[C@H]1CC[C@H]2[C@@H]3CC[C@@H]4C[C@H](OC(=O)CCCCCC(=O)O)CC[C@]4(C)[C@H]3CC[C@]12C [Compound 3] | completely abrogated the proteasome activation activity | – | –
CNC(=O)CC[C@@H](C)[C@H]1CC[C@H]2[C@@H]3CC[C@@H]4C[C@H](OC(=O)CCCCCC(=O)O)CC[C@]4(C)[C@H]3CC[C@]12C [Compound 4] | completely abrogated the proteasome activation activity | – | –
COC(=O)CC[C@@H](C)[C@H]1CC[C@H]2[C@@H]3CC[C@@H]4C[C@@H](OC(=O)CCCCCC(=O)O)CC[C@]4(C)[C@H]3CC[C@]12C [Compound 5] | did not activate the proteasome | inhibited the proteasome | –
COC(=O)CC[C@@H](C)[C@H]1CC[C@H]2[C@@H]3CC[C@@H]4C[C@H](NC(=O)CCCCCC(=O)O)CC[C@]4(C)[C@H]3CC[C@]12C [Compound 6] | – | – | Increase of proteasome activation activity relative to compound 2 ([3]; C3 amide versus C3 ester): approximately two-fold
COC(=O)CC[C@@H](C)[C@H]1CC[C@H]2[C@@H]3CC[C@@H]4C[C@@H](NC(=O)CCCCCC(=O)O)CC[C@]4(C)[C@H]3CC[C@]12C [Compound 7] | did not activate the proteasome | inhibited the proteasome | –
COC(=O)CC[C@@H](C)[C@H]1CC[C@H]2[C@@H]3CC[C@@H]4C[C@@H](N)CC[C@]4(C)[C@H]3CC[C@]12C [Compound 9, 3-β-amino-lithocholic acid methyl ester] | did not activate the proteasome | inhibited the proteasome | –
C[C@H](CCC(=O)O)[C@H]1CC[C@H]2[C@@H]3CC[C@@H]4C[C@H](O)CC[C@]4(C)[C@H]3CC[C@]12C [Lithocholic acid, lithocholic acid, reference compound] | did not activate the proteasome | weak proteasome inhibitor | –
C/C=C1/[C@H](O[C@@H]2O[C@H](CO)[C@@H](O)[C@H](O)[C@H]2O)OC=C(C(=O)OC)[C@H]1CC(=O)OCCc1ccc(O)c(O)c1 [Oleuropein, reference compound] | did not show any significant activity; also recorded: did not activate the proteasome | – | Proteasome activation over background proteasome activity (proteasome [5]; absence of cellular proteasome activators): approximately 1.5 fold; Concentration reported to enhance proteasome activities in vitro (proteasome [5]): 0.5 µg/mL
CCCCCCCCCCCCOS(=O)(=O)[O-].[Na+] [SDS] | – | – | Concentration reported for proteasome activation (proteasome [5]): 0.05%
CN(C)c1ccc2nc3ccc(=[N+](C)C)cc-3sc2c1 [methylene blue] | – | – | Enhancement of proteasome activity (in words) (proteasome [6]): slightly enhance proteasome activity
Aβ1-42: amyloid beta peptide 1-42, the likely pathogenic form of Aβ | – | – | Inhibition of PA28-activated proteasome (in words) [7]: inhibited the proteasome in a dose dependent manner
polylysine | – | – | Concentration reported for proteasome activation (proteasome [5]): 1 mg/mL
